# Compound activity as filed in PubChem.
# Ecoli WT expand: blocks growth of wild type E. coli BW25113; growth inhibition, % at 100 µM; OD600 absorbance; hit rate 0.15% among 98,000;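 active = growth inhibition above about 50% at one test dose, limit read from the data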;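 also: growth measured after 20 h incubation at 37 °C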
# PostGolgi yeast: growth inhibition of a yeast mutant, post-Golgi transport screen. hit rate 0.9% among 98,000. inhibition, % at 10 µM. post-Golgi transport phenotypic cell assay;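 also: yeast cells grown in 1536-well plates; yeast grown about 18 h at 30C before absorbance read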
# Ecoli tolC: E. coli tolC mutant growth inhibition; growth inhibition, % at 10 µM (by protocol); AID 573; hit rate 2.2% among 65,000; E. coli BW25113 tolC mutant growth, OD615;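 active = growth inhibition at or above a cutoff equal to the mean over every tested compound plus 3 SD, cut at about 60% in these data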;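 also: growth measured after 20 h incubation at 37 °C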
#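 test system = E. coli BW25113 ΔtolC::kan bacteria | medium = LB with kanamycin 50 µg/mL | signal = OD at 615 nm | schedule = 37 °C, 20 h exposure | evaluation = % inhibition of E. coli growth | compound dosing = one dose of 10 µM final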
# Pyk2 oligo antag: antagonists of human Pyk2 oligomerization; z-score (the deposit names both 25 µM and 10 µM); hit rate 0.83% among 99,000; Q293 cells, Pyk2 FERM NanoBiT luminescence; active compounds read low;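 active = Z-score of -3 or lower, scaled per plate to the spread of control and sample wells; inactive = z-score above -3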;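 also: negative z-score means lost luminescence so less FERM oligomerization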
# Target sequence (Q14289 whole entry, looked up): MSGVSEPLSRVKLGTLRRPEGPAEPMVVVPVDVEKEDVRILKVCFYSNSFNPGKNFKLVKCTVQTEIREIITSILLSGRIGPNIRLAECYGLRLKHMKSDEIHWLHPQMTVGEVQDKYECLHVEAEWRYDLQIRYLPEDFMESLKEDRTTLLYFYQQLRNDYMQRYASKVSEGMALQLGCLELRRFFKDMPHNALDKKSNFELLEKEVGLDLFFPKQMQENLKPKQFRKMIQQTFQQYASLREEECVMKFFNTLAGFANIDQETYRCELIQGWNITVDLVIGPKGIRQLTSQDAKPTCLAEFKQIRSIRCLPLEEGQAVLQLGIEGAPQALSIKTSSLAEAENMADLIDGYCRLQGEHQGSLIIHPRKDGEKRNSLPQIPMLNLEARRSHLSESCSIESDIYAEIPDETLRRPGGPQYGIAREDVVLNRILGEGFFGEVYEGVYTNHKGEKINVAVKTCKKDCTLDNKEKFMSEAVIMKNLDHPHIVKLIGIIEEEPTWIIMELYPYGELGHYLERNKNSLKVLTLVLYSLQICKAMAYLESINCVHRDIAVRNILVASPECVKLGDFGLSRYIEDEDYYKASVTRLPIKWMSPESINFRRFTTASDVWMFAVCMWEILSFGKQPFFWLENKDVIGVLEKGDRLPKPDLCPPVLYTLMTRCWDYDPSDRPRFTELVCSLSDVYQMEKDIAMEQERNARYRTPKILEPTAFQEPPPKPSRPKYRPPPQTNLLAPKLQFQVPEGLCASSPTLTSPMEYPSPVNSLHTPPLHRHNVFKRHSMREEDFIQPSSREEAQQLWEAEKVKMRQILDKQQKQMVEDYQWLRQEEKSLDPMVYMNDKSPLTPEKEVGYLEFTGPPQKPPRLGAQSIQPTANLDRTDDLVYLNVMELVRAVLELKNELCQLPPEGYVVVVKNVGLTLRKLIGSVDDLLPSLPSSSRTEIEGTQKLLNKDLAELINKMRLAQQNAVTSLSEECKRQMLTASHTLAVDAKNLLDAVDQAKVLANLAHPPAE
# Cav3 T inh: inhibitors of human Cav3.2 T-type calcium channel. O95180. Cav3.2-expressing cells, Fluo-4 calcium fluorescence FDSS; active compounds read low. B-score at 10 µM. hit rate 4% among 100,000;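 active = single-dose well whose peak fluorescence ratio is a statistical outlier from its plate by either plate-standardised score or position-corrected B-score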
# PostGolgi ctrl: growth of the yeast control strain, post-Golgi counter-screen | AID 738 | efflux-deficient yeast background strain, growth absorbance A615, 16 h | inhibition, % at 10 µM | hit rate 5% among 98,000
# * marks the source's active call; other numbers are inactive results; / = no result given. The list is not random: actives were taken first. Their share in the collection is about 8.7%. Rule as the data show it, unless noted: active = inhibition above about 30%; inactive = the rest.
SMILES,Ecoli WT expand,PostGolgi yeast,Ecoli tolC,Pyk2 oligo antag,Cav3 T inh,PostGolgi ctrl
COc1ccc(-c2noc(CCC(=O)Nc3cccc(C)c3)n2)cc1,-5,-4,12,0.97,-0.33,3
CC(C)(CN1CCCCC1)NS(=O)(=O)c1ccc(Cl)cc1,5,-9,-2,-0.28,0.35,19
O=C(Nc1ccc(N2CCN(C(=O)c3ccco3)CC2)c(Cl)c1)c1cc2ccccc2o1,-15,9,38,-3.1*,/,28
c1ccc(-c2csc(Nc3cccnc3)n2)nc1,18,-6,13,0.03,-0.19,-1
CCC(C)(C)NCC(=O)Nc1ccc(OC(F)(F)F)cc1,16,15,/,-0.04,-0.35,-4
COc1ccc(C(=O)N2CCN(c3nc4cc(C)ccc4cc3C#N)CC2)c(OC)c1,-11,0,15,1.1,-0.54,25
CCOC(=O)COc1c(OC)cc(Cl)cc1C1NC(=O)NC(C)=C1C(C)=O (configuration not stated),5,-2,-8,-0.71,0.079,2
O=C(O)c1c(-c2ccccc2)c2oc3ccccc3c2[nH]c1=O,-4,-5,-11,1,0.53,5
CCOc1cccc(-c2nnc3sc(C4CCCCC4)nn23)c1,-13,-3,17,-1,-3.4,33*
COc1ccc(CNC(=O)c2ccc(Br)o2)cc1,/,/,/,/,-0.053,/
COc1cc(Br)c(C(C)NC(=O)c2ccc(C)cc2)cc1OC (configuration not stated),2,2,/,-0.99,0.072,-3
Cc1[nH]c(=O)[nH]c(=O)c1S(=O)(=O)N1CCCC(C(=O)NCc2ccccc2Cl)C1 (configuration not stated),/,/,/,0.66,/,/
NS(=O)(=O)c1ccc(N2N=C(c3ccccc3)CC2c2ccc(F)cc2)cc1 (configuration not stated),-12,14,/,-0.77,-0.85,50*
Cc1cccc(C(C)Nc2ccc([N+](=O)[O-])cn2)c1 (configuration not stated),17,-10,/,-1.2,-4.3*,8
O=C(CNC(=O)c1ccccc1F)OC(C(=O)Nc1cc(C(F)(F)F)ccc1Cl)c1ccccc1 (configuration not stated),8,14,/,-1.3,-5.4*,11
Clc1ccccc1CN(Cc1ccccc1)c1ncnc2nc[nH]c12,-2,-8,23,-1.5,-3.7*,52*
CCO/C(C)=C1\C(=O)N(CC)c2ccccc21,-4,13,13,0.41,-1.6,19
CCC(C)N1CCCCC1C(=O)Nc1c(C)cc(C)cc1C (configuration not stated),/,/,/,0.64,0.74,/
CC1=C(C(=O)OCCOc2ccccc2)C(c2ccc(C)o2)C2=C(CC(C)(C)CC2=O)N1 (configuration not stated),-22,-7,31,-1.6,-7.1*,0
Cc1nc2c3c(-c4ccccc4)nc(N4CCOCC4)nc3nn2c(C)c1CCC(=O)O,/,/,-2,/,/,/
COc1cc(OC)cc(C(=O)N2CCN(c3ncccn3)CC2)c1,3,9,-8,0.97,0.013,-1
Cc1cc(C(=O)CSc2nnc(-c3cccs3)o2)c(C)n1-c1ccccc1,-14,-2,37,0.75,-5.1*,20
Cc1ccc2cc(CN(Cc3ccc(F)cc3)Cc3nnnn3C3CCCC3)c(=O)[nH]c2c1,-12,1,66*,-1.3,-1,41*
Cc1cc(C)n(-c2nc(N(C)C)nc(N(C)C)n2)n1,/,/,/,0.63,0.062,/
COc1ccc(Cl)cc1NC(=S)NCc1ccco1,4,-17,/,0.33,-1,10
SMILES,Ecoli WT expand,PostGolgi yeast,Ecoli tolC,Pyk2 oligo antag,Cav3 T inh,PostGolgi ctrl
CCOC(=O)c1ccccc1NC(=O)COc1cc(=O)n(CC)c2ccccc12,-15,9,/,-4.2*,-0.086,2
COc1ccccc1-c1nc(-c2ccc(Br)o2)no1,-9,-14,/,/,0.0097,5
COc1ccc(C(=O)OCCNC(=O)c2c(Cl)nc3ccccn23)cc1,7,6,16,0.02,-0.66,36*
Cc1sc2nc(CN(C(=O)c3cccs3)C3CCCC3)[nH]c(=O)c2c1C,-1,0,42,-1.9,-4.8*,34*
CCOC(=O)C1=C(C)N=c2s/c(=C\c3cccn3C)c(=O)n2C1c1cccc(OC)c1OC (configuration not stated),-5,-1,8,-0.5,0.19,33*
COc1cccc(-c2csc(N3CCN(C(=O)NC45CC6CC(CC(C6)C4)C5)CC3)n2)c1,/,/,/,-1.4,-3.3*,/
NS(=O)(=O)c1ccc(NC(=O)Cn2ncc3c2-c2ccccc2OC3)cc1,0,2,/,/,0.018,1
Cc1cc(NS(=O)(=O)c2ccccc2)n(-c2ccccc2)n1,3,-3,-8,-0.28,-0.39,18
CC(Sc1ccc(Cl)cc1)C(=O)NCc1ccc2c(c1)OCO2 (configuration not stated),9,-1,/,0.09,-5.8*,20
COC(=O)c1[nH]c2ccc(C)cc2c1NC(=O)CN1CCN(c2ccccc2)CC1,23,12,-13,-1.5,-3.9,20
Cc1nnc(NC(=O)CSc2nnc(Cc3cccn3C)n2-c2cccc(C)c2C)s1,4,3,-7,/,/,6
Cc1cc(C)n(CC(=O)c2ccc(Br)cc2)c(=O)c1C#N,4,2,/,0.18,0.49,2
Cc1nnc(Sc2nc3c(c(=O)[nH]c(=O)n3C)n2Cc2ccccc2Cl)s1,/,/,-5,/,/,/
Cc1ccc(S(=O)(=O)C(C#N)c2nc3ccccc3nc2N2CC(C)OC(C)C2)cc1C (configuration not stated),6,15,48,0.36,-4.2*,13
CC1CCCCN1S(=O)(=O)c1ccc(NC(=O)c2cccs2)cc1 (configuration not stated),-3,-12,53,-2.5,-1.6,33*
COc1ccc(O/C(=N\S(=O)(=O)c2ccccc2)c2ccccc2)cc1,3,-6,/,-0.21,-0.24,7
O=C1N[C@@H](Cc2ccccc2)C(=O)N2[C@H]1C[C@]1(Br)c3ccccc3N(S(=O)(=O)c3ccc(F)cc3)[C@H]21,/,/,/,/,-2.5,/
CCOc1ccccc1C(=O)Nc1cc(Cl)ccc1O,-16,9,100*,-3.7*,0.22,87*
COc1ccc(NC(=S)NC(NC(=O)c2ccc(Cl)cc2Cl)C(Cl)(Cl)Cl)c([N+](=O)[O-])c1 (configuration not stated),-11,69*,/,-0.36,-5.1*,22
CCCn1c(CN2CCN(c3cccc(Cl)c3)CC2)nc2c1c(=O)n(C)c(=O)n2C,-4,-5,10,/,-4.8*,12
COc1ccc(Cl)cc1C(=O)NNC(=S)NC(=O)c1cc(-c2ccc(Cl)cc2)nc2ccccc12,-3,1,/,-0.45,-6.6*,16
Cc1ccc(S(=O)(=O)N/N=C2/CC(c3ccccc3)Oc3ccccc32)cc1 (configuration not stated),-7,10,/,0.07,-2.7,33*
